ChEMBL document CHEMBL4725360, “Optimization of Acetazolamide-Based Scaffold as Potent Inhibitors of Vancomycin-Resistant Enterococcus” (J Med Chem, 2020)
In brackets after ≈: the same amount, converted by molar mass. Activity calls are given as the source filed them. The calls are words filed in the database; no cut-off is given here.

Columns and labels:
Enterococcus faecium [1] = experiment: Inhibition of carbonic anhydrase in Enterococcus faecium ATCC 700221 assessed as antibacterial activity incubated for 18 to 20 hrs in presence of ambient air by CLSI protocol based broth microdilution assay; details: time hrs 18-20
Procedure, shortened: (§1)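 CLSI broth microdilution: inoculum about 5 × 10⁵ CFU/mL in trypticase soy broth with serial dilutions of agents. Paired plates incubated at 37 °C for 18–20 h, one set in ambient air ("normal"), the other under 5% CO₂. MIC is the lowest concentration completely inhibiting visible growth.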

Enterococcus faecium [2] = experiment: Antibacterial activity against Enterococcus faecium NR-28978 incubated for 18 to 20 hrs under aerobic condition by CLSI protocol based broth microdilution assay; type: functional; details: time hrs 18-20
Procedure, shortened: (§2)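 Broth microdilution per CLSI. Strains grown aerobically overnight on trypticase soy agar at 37 °C. Inoculum set to 0.5 McFarland, diluted in trypticase soy broth to about 5 × 10⁵ CFU/mL. Agents serially diluted, plates incubated aerobically at 37 °C for 18–20 h. MIC is the lowest concentration with no visible growth. Compound stocks 10 mg/mL in DMSO.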

Enterococcus faecalis [3] = experiment: Antibacterial activity against Enterococcus faecalis NR-31970 incubated for 18 to 20 hrs under aerobic condition by CLSI protocol based broth microdilution assay; type: functional, organism-based; details: time hrs 18-20; procedure, shortened: as §2
Enterococcus faecium [4] = experiment: Antibacterial activity against Enterococcus faecium NR-31916 incubated for 18 to 20 hrs under aerobic condition by CLSI protocol based broth microdilution assay; type: functional; details: time hrs 18-20; procedure, shortened: as §2
Enterococcus faecium [5] = experiment: Antibacterial activity against Enterococcus faecium NR-31903 incubated for 18 to 20 hrs under aerobic condition by CLSI protocol based broth microdilution assay; type: functional; details: time hrs 18-20; procedure, shortened: as §2
Enterococcus faecium [6] = experiment: Inhibition of carbonic anhydrase in Enterococcus faecium ATCC 700221 assessed as antibacterial activity incubated for 18 to 20 hrs in presence of 5% CO2 by CLSI protocol based broth microdilution assay; details: time hrs 18-20; procedure, shortened: as §1
Enterococcus faecalis [7] = experiment: Antibacterial activity against Enterococcus faecalis NR-31975 incubated for 18 to 20 hrs under aerobic condition by CLSI protocol based broth microdilution assay; type: functional, organism-based; details: time hrs 18-20; procedure, shortened: as §2
Enterococcus faecium [8] = experiment: Antibacterial activity against Enterococcus faecium NR-31914 incubated for 18 to 20 hrs under aerobic condition by CLSI protocol based broth microdilution assay; type: functional; details: time hrs 18-20; procedure, shortened: as §2
Enterococcus faecium [9] = experiment: Antibacterial activity against Enterococcus faecium NR-31971 incubated for 18 to 20 hrs under aerobic condition by CLSI protocol based broth microdilution assay; type: functional; details: time hrs 18-20; procedure, shortened: as §2
[10] = Cytotoxicity against human Caco2 cells incubated for 2 hrs by MTS assay; type: cell-based; details: Caco-2 cells
Procedure, shortened: (§3)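 Caco-2 cells maintained in DMEM with 10% FBS, non-essential amino acids and penicillin-streptomycin at 37 °C, 5% CO₂. Compound exposure for 2 h in serum-free medium at several concentrations; DMSO-matched controls. Viability expressed relative to DMSO controls (mean ± SD), and CC₅₀ derived.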

Caco-2 = experiment: Cytotoxicity against human Caco2 cells at 128 ug/ml incubated for 2 hrs by MTS assay; type: cell-based; details: caco-2, 2 h, dose 128 µg/ml; procedure, shortened: as §3
Enterococcus faecium [11] = experiment: Antibacterial activity against Enterococcus faecium NR-32052 incubated for 18 to 20 hrs under aerobic condition by CLSI protocol based broth microdilution assay; type: functional; details: time hrs 18-20; procedure, shortened: as §2
Enterococcus faecium [12] = experiment: Antibacterial activity against Enterococcus faecium HM968 incubated for 18 to 20 hrs under aerobic condition by CLSI protocol based broth microdilution assay; type: functional; details: time hrs 18-20; procedure, shortened: as §2
Enterococcus faecium [13] = experiment: Antibacterial activity against Enterococcus faecium HM965 incubated for 18 to 20 hrs under aerobic condition by CLSI protocol based broth microdilution assay; type: functional; details: time hrs 18-20; procedure, shortened: as §2
Enterococcus faecium [14] = experiment: Antibacterial activity against Enterococcus faecium NR-32065 incubated for 18 to 20 hrs under aerobic condition by CLSI protocol based broth microdilution assay; type: functional; details: time hrs 18-20; procedure, shortened: as §2
Enterococcus faecalis [15] = experiment: Antibacterial activity against Enterococcus faecalis HM-335 incubated for 18 to 20 hrs under aerobic condition by CLSI protocol based broth microdilution assay; type: functional; details: time hrs 18-20; procedure, shortened: as §2
Enterococcus faecalis [16] = experiment: Antibacterial activity against Enterococcus faecalis HM-334 incubated for 18 to 20 hrs under aerobic condition by CLSI protocol based broth microdilution assay; type: functional; details: time hrs 18-20; procedure, shortened: as §2
Enterococcus faecium [17] = experiment: Antibacterial activity against Enterococcus faecium NR-31972 incubated for 18 to 20 hrs under aerobic condition by CLSI protocol based broth microdilution assay; type: functional; details: time hrs 18-20; procedure, shortened: as §2
Enterococcus faecium [18] = experiment: Bacteriostatic activity against Enterococcus faecium ATCC 700221 assessed as reduction in bacterial burden at 5 times MIC preincubated for 24 hrs followed by replating on soya agar plates and measured after 16 hrs by time-kill assay; type: functional, organism-based
Procedure, shortened: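 E. faecium ATCC 700221 overnight culture diluted in trypticase soy broth to 3.5 × 10⁶ CFU/mL. […] Samples taken at 2, 4, 6, 8, 12 and 24 h, diluted in PBS and plated on trypticase soy agar. Colonies counted after 16 h at 37 °C. Detection limit 100 CFU/mL. Two-way ANOVA with Dunnett's test.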

Enterococcus faecium [19] = experiment: Antibacterial activity against Enterococcus faecium ATCC 700221 by CLSI protocol based assay; type: functional; procedure, shortened: as §2

Structure (SMILES) | inhibition (Enterococcus faecium [1]) | MIC (Enterococcus faecium [2]) | Activity (Enterococcus faecalis [3]) | MIC (Enterococcus faecium [4]) | MIC (Enterococcus faecium [5]) | inhibition (Enterococcus faecium [6]) | Activity (Enterococcus faecalis [7]) | MIC (Enterococcus faecium [8]) | MIC (Enterococcus faecium [9]) | CC50 at 2 h [10] | Activity (Caco-2) | MIC (Enterococcus faecium [11]) | MIC (Enterococcus faecium [12]) | MIC (Enterococcus faecium [13]) | MIC (Enterococcus faecium [14]) | MIC (Enterococcus faecalis [15]) | MIC (Enterococcus faecalis [16]) | MIC (Enterococcus faecium [17]) | Activity (Enterococcus faecium [18]) | MIC (Enterococcus faecium [19])
NS(=O)(=O)c1nnc(NC(=O)C2CCCC2)s1 | Active | 0.5 µg/mL (≈ 1.81 µM) | Active | 0.5 µg/mL (≈ 1.81 µM) | 0.5 µg/mL (≈ 1.81 µM) | inactive | Active | 0.5 µg/mL (≈ 1.81 µM) | 1 µg/mL (≈ 3.62 µM) | > 128 µg/mL | Non-Toxic | 0.5 µg/mL (≈ 1.81 µM) | 0.5 µg/mL (≈ 1.81 µM) | 0.25 µg/mL (≈ 0.905 µM) | 0.5 µg/mL (≈ 1.81 µM) | 0.5 µg/mL (≈ 1.81 µM) | 0.5 µg/mL (≈ 1.81 µM) | 1 µg/mL (≈ 3.62 µM) | – | –
CC(=O)NC[C@H]1CN(c2ccc(N3CCOCC3)c(F)c2)C(=O)O1 [LINEZOLID] | – | 1 µg/mL (≈ 2.96 µM) | – | 1 µg/mL (≈ 2.96 µM) | 1 µg/mL (≈ 2.96 µM) | – | – | 1 µg/mL (≈ 2.96 µM) | 1 µg/mL (≈ 2.96 µM) | – | – | 0.5 µg/mL (≈ 1.48 µM) | 0.5 µg/mL (≈ 1.48 µM) | – | 0.25 µg/mL (≈ 0.741 µM) | 0.5 µg/mL (≈ 1.48 µM) | – | 0.5 µg/mL (≈ 1.48 µM) | Active | –
NS(=O)(=O)c1nnc(NC(=O)CCC2CCCC2)s1 | Active | 0.125 µg/mL (≈ 0.411 µM) | Active | 0.03 µg/mL (≈ 0.0986 µM) | 0.03 µg/mL (≈ 0.0986 µM) | inactive | Active | 0.06 µg/mL (≈ 0.197 µM) | 0.03 µg/mL (≈ 0.0986 µM) | > 128 µg/mL | Non-Toxic | 0.06 µg/mL (≈ 0.197 µM) | 0.06 µg/mL (≈ 0.197 µM) | 0.06 µg/mL (≈ 0.197 µM) | 0.06 µg/mL (≈ 0.197 µM) | 0.06 µg/mL (≈ 0.197 µM) | 0.015 µg/mL (≈ 0.0493 µM) | 0.03 µg/mL (≈ 0.0986 µM) | – | –
CC(=O)/N=c1/sc(S(N)(=O)=O)nn1C [METHAZOLAMIDE] | – | – | – | – | – | – | – | – | – | – | – | – | – | – | – | – | – | – | – | 4 µg/mL (≈ 16.9 µM)
CCCCCCC(=O)Nc1nnc(S(N)(=O)=O)s1 | Active | 0.06 µg/mL (≈ 0.205 µM) | Active | 0.06 µg/mL (≈ 0.205 µM) | 0.03 µg/mL (≈ 0.103 µM) | inactive | Active | 0.03 µg/mL (≈ 0.103 µM) | 0.03 µg/mL (≈ 0.103 µM) | > 128 µg/mL | Non-Toxic | 0.03 µg/mL (≈ 0.103 µM) | 0.015 µg/mL (≈ 0.0513 µM) | 0.015 µg/mL (≈ 0.0513 µM) | 0.03 µg/mL (≈ 0.103 µM) | 0.015 µg/mL (≈ 0.0513 µM) | 0.015 µg/mL (≈ 0.0513 µM) | 0.03 µg/mL (≈ 0.103 µM) | – | –
NS(=O)(=O)c1nnc(NC(=O)C2CCCCC2)s1 | – | 0.5 µg/mL (≈ 1.72 µM) | Active | 0.25 µg/mL (≈ 0.861 µM) | 0.5 µg/mL (≈ 1.72 µM) | – | Active | 0.5 µg/mL (≈ 1.72 µM) | 0.5 µg/mL (≈ 1.72 µM) | > 128 µg/mL | Non-Toxic | 0.5 µg/mL (≈ 1.72 µM) | 0.5 µg/mL (≈ 1.72 µM) | 0.25 µg/mL (≈ 0.861 µM) | 0.5 µg/mL (≈ 1.72 µM) | 0.5 µg/mL (≈ 1.72 µM) | 0.25 µg/mL (≈ 0.861 µM) | 0.25 µg/mL (≈ 0.861 µM) | – | –
